Calls of active or inactive are those of the source. The rule behind the calls is not given here.
Tests used:
[1] = Growth inhibition of PLP2 cells after 48 hrs by SRB assay; format: cell-based, Sus scrofa; settings: pig
Outline: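 Porcine liver primary cells (PLP2), established by the authors, subcultured before confluence, seeded 1.0 × 10^4 cells/well in DMEM with 10% FBS and penicillin/streptomycin. Treated 48 h with compound solutions, then sulforhodamine B read-out. GI50 is the concentration inhibiting 50% of net growth; three independent experiments in triplicate, mean ± SD; ellipticine positive control.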

HCT-15 = assay: Growth inhibition of human HCT15 cells after 48 hrs by SRB assay; format: functional; settings: HCT-15, 48 h
Outline: (§1)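 Sulforhodamine B assay. MCF-7, NCI-H460, HCT15 kept in RPMI-1640 with 10% heat-inactivated FBS and 2 mM glutamine, seeded 7.5 × 10^3 cells/well. HeLa and HepG2 kept in DMEM with 10% FBS, 2 mM glutamine and penicillin/streptomycin, seeded 1.0 × 10^4 cells/well. Cultures at 37 °C, 5% CO2. GI50 is the concentration giving 50% inhibition of net growth; three independent experiments in triplicate, mean ± SD; ellipticine positive control.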

MCF7 [2] = assay: Growth inhibition of human MCF7 cells after 48 hrs by SRB assay; format: functional; settings: MCF7, 48 h; outline: as §1
HepG2 = assay: Growth inhibition of human HepG2 cells after 48 hrs by SRB assay; format: functional; settings: HepG2, 48 h; outline: as §1
HeLa = assay: Growth inhibition of human HeLa cells after 48 hrs by SRB assay; format: functional; outline: as §1
NCI-H460 [3] = assay: Growth inhibition of human NCI-H460 cells after 48 hrs by SRB assay; format: functional; settings: NCI-H460, 48 h; outline: as §1
NCI-H460 [4] = assay: Induction of apoptosis in human NCI-H460 cells at GI50 after 48 hrs by TUNEL assay relative to DMSO-treated control; format: functional
Outline: (§2)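 NCI-H460 seeded at 1 × 10^5 cells/well, grown 24 h at 37 °C, treated with compound at GI50, DMSO vehicle or medium for 24 h or 48 h. Fixed in 4% paraformaldehyde 30 min, cytospun, permeabilized with ice-cold 0.1% Triton X-100 in 0.1% sodium citrate 2 min, TUNEL reaction mix (enzyme 1:20) 1 h, DAPI counterstain. Fluorescence microscopy counting at least 500 cells per slide (about 300 in some 48 h samples). Mean ± SEM of three independent experiments; two-tailed paired t-test versus DMSO.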

NCI-H460 [5] = assay: Cell cycle arrest in human NCI-H460 cells assessed as accumulation at sub-G1 phase at GI50 after 24 hrs by propidium iodide staining-based flow cytometry; format: functional
NCI-H460 [6] = assay: Induction of apoptosis in human NCI-H460 cells at GI50 after 24 hrs by TUNEL assay; format: functional, cell-based; outline: as §2
[7] = Growth inhibition of human A375-C5 cells after 48 hrs by SRB assay; format: functional; settings: A375-C5, 48 h
MCF7 [8] = assay: Growth inhibition of human MCF7 cells; format: functional
NCI-H460 [9] = assay: Growth inhibition of human NCI-H460 cells; format: functional
[10] = Growth inhibition of human A375-C5 cells; format: functional

GI50 (HCT-15) [µM] | GI50 (MCF7 [2]) [µM] | GI50 (HepG2) [µM] | GI50 (HeLa) [µM] | GI50 (NCI-H460 [3]) [µM] | GI50 (MCF7 [8]) [µM] | GI50 (NCI-H460 [9]) [µM] | Compound | GI50 at 48 h [1] [µM] | Activity (NCI-H460 [4]) [%] | Activity (NCI-H460 [5]) | Activity (NCI-H460 [6]) | GI50 [7] [µM] | GI50 [10] [µM]
25.9 | 20.2 | 22.1 | 20.4 | 19.4 | – | – | COc1ccc(Nc2ccnc3ccsc23)cc1 | 22.7 | – | – | – | – | –
86.7 | 94.4 | 25.8 | 26.4 | 79.5 | – | – | Fc1ccccc1Nc1ccnc2ccsc12 | 115 | – | – | – | – | –
91.2 | 90.9 | 62.7 | 28.9 | 94.2 | – | – | COc1ccccc1Oc1ccnc2ccsc12 | > 125 | – | – | – | – | –
– | 1 | 1 | – | 1 | – | – | COC(=O)c1sc2cccnc2c1Nc1ccc(OC)cc1N | – | – | – | – | 1 | –
– | – | – | – | – | 1 | 1 | COC(=O)c1sc2cc(Oc3cccc(OC)c3)cnc2c1N | – | – | – | – | – | 1
91.2 | 80.7 | 26.3 | 77.5 | 78.5 | – | – | Fc1ccc(Nc2ccnc3ccsc23)cc1 | 100 | – | – | – | – | –

Further lines, the compound ahead of its results:

Compound | GI50 (HCT-15) [µM] | GI50 (MCF7 [2]) [µM] | GI50 (HepG2) [µM] | GI50 (HeLa) [µM] | GI50 (NCI-H460 [3]) [µM] | GI50 (MCF7 [8]) [µM] | GI50 (NCI-H460 [9]) [µM] | GI50 at 48 h [1] [µM] | Activity (NCI-H460 [4]) [%] | Activity (NCI-H460 [5]) | Activity (NCI-H460 [6]) | GI50 [7] [µM] | GI50 [10] [µM]
Fc1ccccc1Oc1ccnc2ccsc12 | 97.2 | 74.3 | 16.4 | 50.3 | 78 | – | – | 87.2 | – | – | – | – | –
COc1cccc(Nc2ccnc3ccsc23)c1 | 0.31 | 0.25 | 5.02 | 0.09 | 0.28 | – | – | 1.94 | >30 | Active | Active | – | –
Fc1cccc(Nc2ccnc3ccsc23)c1 | 70.7 | 63.7 | 32 | 69.2 | 77.5 | – | – | 119 | – | – | – | – | –
Fc1cccc(Oc2ccnc3ccsc23)c1 | 103 | 102 | 42.6 | 34.5 | 103 | – | – | > 125 | – | – | – | – | –
COc1ccccc1Nc1ccnc2ccsc12 | 5.91 | 5.88 | 18 | 1.4 | 5.4 | – | – | 6.56 | >30 | Active | Active | – | –
COC(=O)c1sc2cc(Oc3cccc(OC)c3OC)cnc2c1N | – | – | – | – | – | 1 | 1 | – | – | – | – | – | 1
COc1cccc(Oc2ccnc3ccsc23)c1 | 0.39 | 1.56 | 2.7 | 3.14 | 1.04 | – | – | 26.7 | >30 | Active | Active | – | –
COc1ccc(Oc2ccnc3ccsc23)cc1 | 86 | 93.3 | 53.2 | 49.4 | 86.8 | – | – | 94.5 | – | – | – | – | –
Cc1c2ccncc2c(C)c2c1[nH]c1ccccc12 [ELLIPTECINE] | 1.91 | 4.32 | 5.38 | 3.28 | 5.77 | – | – | 2.06 | – | – | – | – | –
Fc1ccc(Oc2ccnc3ccsc23)cc1 | 88.1 | 98.5 | 45.1 | 33.8 | 101 | – | – | > 125 | – | – | – | – | –

— ChEMBL document CHEMBL2434926, “New di(hetero)arylethers and di(hetero)arylamines in the thieno[3,2-b]pyridine series: synthesis, growth inhibitory activity on human tumor cell lines and non-tumor cells, effects on cell cycle and on programmed cell death” (Eur J Med Chem, 2013)
